Results on one compound are retold here after ChEMBL document CHEMBL1123757, “Selective thromboxane synthetase inhibitors and antihypertensive agents. New derivatives of 4-hydrazino-5H-pyridazino[4,5-b]indole, 4-hydrazinopyridazino[4,5-a]indole, and related compounds” (J Med Chem, 1987).

For this assay, the system named is Rattus norvegicus. The assay is described as follows: Antihypertensive activity in spontaneously hypertensive rats (SHR) measured by percentage fall in arterial pressure (AP) at 25 mg/kg administered intraperitoneally at 3 h. As to conditions: route intraperitoneal. In kind it is functional, Artery. In short, it runs like this: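 Unanesthetized Okamoto-strain SHR, male and female, 8 weeks old, 300–350 g, systolic pressure ≥190 mmHg, heart rate 400–650 beats/min; five animals per dose. Given ip at 2.5 mL/kg, dissolved or suspended in normal saline or saline with 0.2% (carboxymethyl)cellulose and 1.0% Tween 80. Tail AP and CR recorded by mechanical transduction at set times; reported as percentage fall from control.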

Take `COc1ccc2[nH]c3c(NN)nncc3c2c1.Cl`: the “Decrease in AP” value was determined as 57%.
